Key:
Rattus norvegicus [1] = test: Biodistribution of radioligand [125I]FIDA1 in heart of rat after 2 minutes after an intravenous injection is given (average of 3 rats); assay type: ADME, organism-based; details: in vivo
Procedure, shortened: (§1)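 Male Sprague–Dawley rats (225–300 g) were given 0.2 mL saline containing the radioiodinated ligand (8–10 μCi) into the femoral vein under ether anesthesia. They were killed at set times by cardiac excision. Organs were weighed and γ-counted against diluted aliquots of the injected dose and expressed as % dose/organ. Blood and muscle were taken as 7% and 40% of body weight. Three rats were used per point.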

Rattus norvegicus [2] = test: Biodistribution of radioligand [125I]-FIDA1 in heart of rat after 120 minutes after an intravenous injection is given (average of 3 rats); assay type: ADME, organism-based; details: in vivo, 2 h; procedure, shortened: as §1
Rattus norvegicus [3] = test: Biodistribution of radioligand [125I]FIDA1 in skin of rat after 60 minutes after an intravenous injection is given (average of 3 rats); assay type: ADME, organism-based, Zone of skin; details: in vivo, 1 h; procedure, shortened: as §1
Rattus norvegicus [4] = test: Biodistribution of radioligand [125I]FIDA1 in thyroid of rat after 60 minutes after an intravenous injection is given (average of 3 rats); assay type: ADME, organism-based, Thyroid gland; details: in vivo, 1 h; procedure, shortened: as §1
Rattus norvegicus [5] = test: Biodistribution of radioligand [125I]FIDA1 in liver of rat after 120 minutes after an intravenous injection is given (average of 3 rats); assay type: ADME, organism-based; details: in vivo, 2 h; procedure, shortened: as §1
Rattus norvegicus [6] = test: Biodistribution of radioligand [125I]FIDA1 in kidney of rat after 120 minutes after an intravenous injection is given (average of 3 rats); assay type: ADME, organism-based; details: in vivo, 2 h; procedure, shortened: as §1
Rattus norvegicus [7] = test: Uptake of radioligand [125I]FIDA1 by cerebellum in rat after 2 minutes after an intravenous injection is given (average of 3 rats); assay type: ADME, organism-based; details: in vivo
Procedure, shortened: (§2)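 Male Sprague–Dawley rats (225–300 g) under ether anesthesia received radioiodinated tracer (8–10 μCi in 0.2 mL saline) into the femoral vein. They were killed by cardiac excision at set times. Cortex, striatum, hippocampus and cerebellum were dissected, weighed and gamma-counted. Results are % dose/gram against diluted injected dose.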

Rattus norvegicus [8] = test: Biodistribution of radioligand [125I]FIDA1 in lung of rat after 120 minutes after an intravenous injection is given (average of 3 rats); assay type: ADME, organism-based; details: in vivo, 2 h; procedure, shortened: as §1
Rattus norvegicus [9] = test: Biodistribution of radioligand [125I]FIDA1 in blood of rat after 30 minutes after an intravenous injection is given (average of 3 rats); assay type: ADME, organism-based; details: in vivo, 0.5 h; procedure, shortened: as §1
Rattus norvegicus [10] = species: Rattus norvegicus; test: Dissociation constant was determined; assay type: ADME, organism-based
Procedure, shortened: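 Rat striatal membrane homogenate (40–60 μg protein) incubated with 125I-labeled ligand ± competitors in 0.2 mL assay buffer, 15 min at 37 °C with stirring. Filtered on protamine-pretreated (0.2%) GF/B filters, washed with cold 50 mM Tris-HCl pH 7.4, gamma-counted. Nonspecific binding defined with 10 μM (+)-butaclamol. Scatchard and competition data fitted by iterative nonlinear least squares.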

Rattus norvegicus [11] = test: Uptake of radioligand [125I]FIDA1 by striatum in rat after 120 minutes after an intravenous injection is given (average of 3 rats); assay type: ADME, organism-based; details: in vivo, 2 h; procedure, shortened: as §2
Rattus norvegicus [12] = test: Biodistribution of radioligand [125I]FIDA1 in liver of rat after 60 minutes after an intravenous injection is given (average of 3 rats); assay type: ADME, organism-based; details: in vivo, 1 h; procedure, shortened: as §1
Rattus norvegicus [13] = test: Biodistribution of radioligand [125I]-FIDA1 in kidney of rat after 2 minutes after an intravenous injection is given (average of 3 rats); assay type: ADME, organism-based; details: in vivo; procedure, shortened: as §1
Rattus norvegicus [14] = test: Biodistribution of radioligand [125I]FIDA1 in lung of rat after 2 minutes after an intravenous injection is given (average of 3 rats); assay type: ADME, organism-based; details: in vivo; procedure, shortened: as §1
Rattus norvegicus [15] = test: Biodistribution of radioligand [125I]FIDA1 in skin of rat after 120 minutes after an intravenous injection is given (average of 3 rats); assay type: ADME, organism-based, Zone of skin; details: in vivo, 2 h; procedure, shortened: as §1
Rattus norvegicus [16] = test: Uptake of radioligand [125I]FIDA1 by cortex in rat after 60 minutes after an intravenous injection is given (average of 3 rats); assay type: ADME, organism-based; details: in vivo, 1 h; procedure, shortened: as §2
Rattus norvegicus [17] = test: Biodistribution of radioligand [125I]FIDA1 in spleen of rat after 2 minutes after an intravenous injection is given (average of 3 rats); assay type: ADME, organism-based; details: in vivo; procedure, shortened: as §1
Rattus norvegicus [18] = test: Biodistribution of radioligand [125I]FIDA1 in skin of rat after 2 minutes after an intravenous injection is given (average of 3 rats); assay type: ADME, organism-based, Zone of skin; details: in vivo; procedure, shortened: as §1
Rattus norvegicus [19] = test: Biodistribution of radioligand [125I]FIDA1 in brain of rat after 2 minutes after an intravenous injection is given (average of 3 rats); assay type: ADME, organism-based; details: in vivo; procedure, shortened: as §1
Rattus norvegicus [20] = test: Uptake of radioligand [125I]FIDA1 by striatum in rat after 60 minutes after an intravenous injection is given (average of 3 rats); assay type: ADME, organism-based; details: in vivo, 1 h; procedure, shortened: as §2
Rattus norvegicus [21] = test: Biodistribution of radioligand [125I]FIDA1 in thyroid of rat after 120 minutes after an intravenous injection is given (average of 3 rats); assay type: ADME, organism-based, Thyroid gland; details: in vivo, 2 h; procedure, shortened: as §1
Rattus norvegicus [22] = test: Biodistribution of radioligand [125I]FIDA1 in lung of rat after 60 minutes after an intravenous injection is given (average of 3 rats); assay type: ADME, organism-based; details: in vivo, 1 h; procedure, shortened: as §1
Rattus norvegicus [23] = test: Biodistribution of radioligand [125I]FIDA1 in brain of rat after 120 minutes after an intravenous injection is given (average of 3 rats); assay type: ADME, organism-based; details: in vivo, 2 h; procedure, shortened: as §1
Rattus norvegicus [24] = test: Uptake of radioligand [125I]FIDA1 by striatum in rat after 2 minutes after an intravenous injection is given (average of 3 rats); assay type: ADME, organism-based; details: in vivo; procedure, shortened: as §2
Rattus norvegicus [25] = test: Biodistribution of radioligand [125I]FIDA1 in kidney of rat after 60 minutes after an intravenous injection is given (average of 3 rats); assay type: ADME, organism-based; details: in vivo, 1 h; procedure, shortened: as §1
Rattus norvegicus [26] = test: Biodistribution of radioligand [125I]-FIDA1 in liver of rat after 2 minutes after an intravenous injection is given (average of 3 rats); assay type: ADME, organism-based; details: in vivo; procedure, shortened: as §1
Rattus norvegicus [27] = test: Biodistribution of radioligand [125I]FIDA1 in thyroid of rat after 2 minutes after an intravenous injection is given (average of 3 rats); assay type: ADME, organism-based, Thyroid gland; details: in vivo; procedure, shortened: as §1
Rattus norvegicus [28] = test: Biodistribution of radioligand [125I]FIDA1 in muscle of rat after 2 minutes after an intravenous injection is given (average of 3 rats); assay type: ADME, organism-based, Muscle tissue; details: in vivo; procedure, shortened: as §1
Rattus norvegicus [29] = test: Biodistribution of radioligand [125I]FIDA1 in spleen of rat after 120 minutes after an intravenous injection is given (average of 3 rats); assay type: ADME, organism-based; details: in vivo, 2 h; procedure, shortened: as §1
Rattus norvegicus [30] = test: Biodistribution of radioligand [125I]FIDA1 in blood of rat after 60 minutes after an intravenous injection is given (average of 3 rats); assay type: ADME, organism-based; details: in vivo, 1 h; procedure, shortened: as §1
Rattus norvegicus [31] = test: Biodistribution of radioligand [125I]FIDA1 in muscle of rat after 60 minutes after an intravenous injection is given (average of 3 rats); assay type: ADME, organism-based, Muscle tissue; details: in vivo, 1 h; procedure, shortened: as §1
Rattus norvegicus [32] = test: Biodistribution of radioligand [125I]FIDA1 in brain of rat after 60 minutes after an intravenous injection is given (average of 3 rats); assay type: ADME, organism-based; details: in vivo, 1 h; procedure, shortened: as §1
Rattus norvegicus [33] = test: Biodistribution of radioligand [125I]FIDA1 in kidney of rat after 30 minutes after an intravenous injection is given (average of 3 rats); assay type: ADME, organism-based; details: in vivo, 0.5 h; procedure, shortened: as §1
Rattus norvegicus [34] = test: Biodistribution of radioligand [125I]FIDA1 in heart of rat after 60 minutes after an intravenous injection is given (average of 3 rats); assay type: ADME, organism-based; details: in vivo, 1 h; procedure, shortened: as §1
Rattus norvegicus [35] = test: Biodistribution of radioligand [125I]FIDA1 in blood of rat after 2 minutes after an intravenous injection is given (average of 3 rats); assay type: ADME, organism-based; details: in vivo; procedure, shortened: as §1
Rattus norvegicus [36] = test: Uptake of radioligand [125I]-FIDA1 by cortex in rat after 120 minutes after an intravenous injection is given (average of 3 rats); assay type: ADME, organism-based; details: in vivo, 2 h; procedure, shortened: as §2
Rattus norvegicus [37] = test: Biodistribution of radioligand [125I]FIDA1 in spleen of rat after 60 minutes after an intravenous injection is given (average of 3 rats); assay type: ADME, organism-based; details: in vivo, 1 h; procedure, shortened: as §1

Dose/organ (Rattus norvegicus [1]) [%] | Dose/organ (Rattus norvegicus [2]) [%] | Dose/organ (Rattus norvegicus [3]) [%] | Dose/organ (Rattus norvegicus [4]) [%] | Dose/organ (Rattus norvegicus [5]) [%] | Dose/organ (Rattus norvegicus [6]) [%] | Dose/g (Rattus norvegicus [7]) [%] | Dose/organ (Rattus norvegicus [8]) [%] | Dose/organ (Rattus norvegicus [9]) [%] | Kd (Rattus norvegicus [10]) [nM] | Dose/g (Rattus norvegicus [11]) [%] | Dose/organ (Rattus norvegicus [12]) [%] | Dose/organ (Rattus norvegicus [13]) [%] | Dose/organ (Rattus norvegicus [14]) [%] | Dose/organ (Rattus norvegicus [15]) [%] | Dose/g (Rattus norvegicus [16]) [%] | Dose/organ (Rattus norvegicus [17]) [%] | Dose/organ (Rattus norvegicus [18]) [%] | Dose/organ (Rattus norvegicus [19]) [%] | Dose/g (Rattus norvegicus [20]) [%] | other results | SMILES
1.38 | 0.03 | 8.56 | 0.03 | 5.71 | 0.42 | 0.49 | 0.15 | 0.87 | 0.02 | 0.23 | 10.44 | 6.77 | 7.82 | 5.75 | 0.04 | 1.19 | 6.08 | 0.98 | 0.37 | Dose/organ (Rattus norvegicus [21]): 0.03%; Dose/organ (Rattus norvegicus [22]): 0.32%; Dose/organ (Rattus norvegicus [23]): 0.05%; Dose/g (Rattus norvegicus [24]): 0.59%; Dose/organ (Rattus norvegicus [25]): 1.38%; Dose/organ (Rattus norvegicus [26]): 19.41%; Dose/organ (Rattus norvegicus [27]): 0.07%; Dose/organ (Rattus norvegicus [28]): 11.14%; Dose/organ (Rattus norvegicus [29]): 0.05%; Dose/organ (Rattus norvegicus [30]): 0.64%; Dose/organ (Rattus norvegicus [31]): 4.21%; Dose/organ (Rattus norvegicus [32]): 0.1%; Dose/organ (Rattus norvegicus [33]): 2.96%; Dose/organ (Rattus norvegicus [34]): 0.06%; Dose/organ (Rattus norvegicus [35]): 2.08%; Dose/g (Rattus norvegicus [36]): 0.01%; Dose/organ (Rattus norvegicus [37]): 0.14% | COc1cc(I)cc(C(=O)NC[C@@H]2CCCN2Cc2ccc(F)cc2)c1OC
0.81 | 0.01 | 1.76 | 0.04 | 2.24 | 0.11 | 0.16 | 0.04 | 1.91 | 0.13 | 0.095 | 7.08 | 6.18 | 6.53 | 0.75 | 0.013 | 0.7 | 8.19 | 0.41 | 0.175 | Dose/organ (Rattus norvegicus [21]): 0.03%; Dose/organ (Rattus norvegicus [22]): 0.14%; Dose/organ (Rattus norvegicus [23]): 0.02%; Dose/g (Rattus norvegicus [24]): 0.3%; Dose/organ (Rattus norvegicus [25]): 0.39%; Dose/organ (Rattus norvegicus [26]): 20.46%; Dose/organ (Rattus norvegicus [27]): 0.07%; Dose/organ (Rattus norvegicus [28]): 11.83%; Dose/organ (Rattus norvegicus [29]): 0.01%; Dose/organ (Rattus norvegicus [30]): 0.78%; Dose/organ (Rattus norvegicus [31]): 1.96%; Dose/organ (Rattus norvegicus [32]): 0.05%; Dose/organ (Rattus norvegicus [33]): 1.42%; Dose/organ (Rattus norvegicus [34]): 0.03%; Dose/organ (Rattus norvegicus [35]): 3.76%; Dose/g (Rattus norvegicus [36]): 0.0014%; Dose/organ (Rattus norvegicus [37]): 0.05% | CCN1CCC[C@H]1CNC(=O)c1cc(I)cc(OC)c1OCCF

Reference: ChEMBL document CHEMBL1126811, “Fluorinated and iodinated dopamine agents: D2 imaging agents for PET and SPECT” (J Med Chem, 1993)
